Source: ChEMBL document CHEMBL2321721 (ACS Med Chem Lett, 2013)
Values belong to the compound of their own block, whether it stands above or below them. Activity calls are given as the source filed them. The calls are words filed in the database; no cut-off is given here.

What was measured:
[1] = system: Plasma; assay: Cmax in CD1 mouse plasma at 2.5 mg/kg, ip; type: ADME, organism-based; design: dose 2.5 mg/kg, route intraperitoneal; settings: in vivo
Procedure, shortened: (§1)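 Male CD-1 mice given a single dose, 1 mg/kg iv or 2.5 mg/kg ip, in 1:1:15 Cremophor:EtOH:phosphate-buffered saline carrier. Plasma concentrations measured. AUC extrapolated to infinity and normalized to dose in mg/kg. C0 is maximum plasma concentration extrapolated to t = 0. Cmax is the observed maximum plasma concentration.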

[2] = Half life in CD1 mouse at 1 mg/kg, iv; type: ADME, organism-based; design: dose 1 mg/kg, route intravenous; settings: in vivo; procedure, shortened: as §1
[3] = system: Mus musculus; assay: Dose normalized AUC in CD1 mouse at 1 mg/kg, iv; type: ADME, organism-based; design: dose 1 mg/kg, route intravenous; settings: in vivo; procedure, shortened: as §1
[4] = Half life in CD1 mouse at 2.5 mg/kg, ip; type: ADME, organism-based; design: dose 2.5 mg/kg, route intraperitoneal; settings: in vivo; procedure, shortened: as §1
[5] = system: Mus musculus; assay: Dose normalized AUC in CD1 mouse at 2.5 mg/kg, ip; type: ADME, organism-based; design: dose 2.5 mg/kg, route intraperitoneal; settings: in vivo; procedure, shortened: as §1
[6] = biological target: T1, Ribosomal protein S6 kinase alpha-3 (Homo sapiens, UniProt P51812); settings: MCF7, 100 uM
[7] = biological target: T1, Ribosomal protein S6 kinase alpha-3; settings: MCF7, 100 uM; remark: listed apart in the source
[8] = Initial plasma concentration in CD1 mouse at 1 mg/kg, iv; type: ADME, organism-based; design: dose 1 mg/kg, route intravenous; procedure, shortened: as §1
[9] = Partition coefficient, log P of the compound; type: physicochemical; settings: octanol/water
[10] = system: MCF7; assay: Decrease in cyclin D1 level in human PMA-stimulated MCF7 cells at 100 uM pretreated for 2 hrs prior to PMA addition measured after 20 mins by immunoblot analysis; type: functional, cell-based
Procedure, shortened: (§2)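 MCF-7 cells pretreated with inhibitor or vehicle, then stimulated with PMA or treated with DMSO vehicle. Lysates analysed by immunoblotting for eEF2 phosphorylation and other RSK biomarkers. Inhibitor concentrations were 100 μM or 25 μM.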

[11] = system: MCF-10A; assay: Inhibition of human MCF10A cell proliferation assessed as decrease in ATP content after 48 hrs by CellTiter-GloTM assay; type: cell-based
Procedure, shortened: (§3)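 Compounds added at time 0 to MCF-7 or MCF-10A cells at various concentrations, 25 μM or lower. Proliferation read as ATP content after 48 h of treatment, expressed as fold proliferation as a percentage of vehicle-treated cells. n = 3 in quadruplicate, SD, Student's t test.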

[12] = biological target: T1, Ribosomal protein S6 kinase alpha-3; assay: Inhibition of RSK2 in human PMA-stimulated MCF7 cells assessed as decrease in expression of 27kDa protein harboring (Lys/Arg)X(Lys/Arg)XX(pSer/pThr) motif at 25 uM pretreated for 24 hrs prior to PMA addition measured after 20 mins immunoblot analysis; type: cell-based; procedure, shortened: as §2
[13] = system: MCF7; assay: Decrease in cyclin D1 level in human PMA-stimulated MCF7 cells at 25 uM pretreated for 24 hrs prior to PMA addition measured after 20 mins by immunoblot analysis; type: functional, cell-based; procedure, shortened: as §2
[14] = biological target: T1, Ribosomal protein S6 kinase alpha-3; assay: Inhibition of RSK2 in human MCF7 cells assessed as reduction of PMA-induced decrease in EF2 kinase phosphorylation at 25 uM pretreated for 24 hrs prior to PMA addition measured after 20 mins by immunoblot analysis; type: cell-based; procedure, shortened: as §2
[15] = system: MCF7; assay: Inhibition of human MCF7 cell proliferation assessed as decrease in ATP content at 25 uM after 48 hrs by CellTiter-GloTM assay relative to SL0101; type: functional; settings: MCF7, 48 h; procedure, shortened: as §3
[16] = biological target: T1, Ribosomal protein S6 kinase alpha-3; assay: Ratio of SL0101 IC50 to compound IC50 for recombinant RSK2 (unknown origin) expressed in baculovirus infected Sf9 cells by chemiluminescence analysis
[17] = biological target: T1, Ribosomal protein S6 kinase alpha-3; assay: Inhibition of recombinant RSK2 (unknown origin) expressed in baculovirus infected Sf9 cells assessed as decrease in substrate phosphorylation using GST-fusion protein containing ERalpha-Ser167 sequence-RLASTND as substrate by chemiluminescence analysis

T1 sequence (P51812 whole entry): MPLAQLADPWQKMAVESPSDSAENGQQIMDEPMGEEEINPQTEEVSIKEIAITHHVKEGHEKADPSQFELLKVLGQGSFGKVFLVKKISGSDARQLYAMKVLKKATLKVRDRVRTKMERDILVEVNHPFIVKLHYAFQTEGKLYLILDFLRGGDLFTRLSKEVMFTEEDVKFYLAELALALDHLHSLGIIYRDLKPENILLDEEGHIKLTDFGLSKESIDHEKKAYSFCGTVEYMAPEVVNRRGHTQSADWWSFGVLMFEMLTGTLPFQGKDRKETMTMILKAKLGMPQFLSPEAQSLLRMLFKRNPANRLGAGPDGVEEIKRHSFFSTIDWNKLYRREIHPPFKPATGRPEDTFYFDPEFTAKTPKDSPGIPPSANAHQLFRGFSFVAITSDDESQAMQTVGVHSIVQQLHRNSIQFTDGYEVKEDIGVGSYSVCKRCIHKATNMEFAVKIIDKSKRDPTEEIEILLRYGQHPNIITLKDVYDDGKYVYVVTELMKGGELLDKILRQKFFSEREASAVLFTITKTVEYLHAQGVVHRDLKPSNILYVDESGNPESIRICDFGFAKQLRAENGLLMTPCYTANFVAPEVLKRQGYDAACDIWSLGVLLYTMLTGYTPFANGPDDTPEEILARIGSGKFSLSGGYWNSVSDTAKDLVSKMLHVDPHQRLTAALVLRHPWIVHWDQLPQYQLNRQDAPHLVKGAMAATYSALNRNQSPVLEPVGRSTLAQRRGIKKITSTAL

SMILES: CC(=O)O[C@@H]1[C@@H](OC(C)=O)[C@@H](O)[C@H](Oc2c(-c3ccc(O)cc3)oc3cc(O)cc(O)c3c2=O)O[C@H]1C
- Cmax [1]: 1851 ng/mL
- half-life [2]: 9 min
- AUC/dose [3]: 38.7 ng·kg·h/mL/mg
- half-life [4]: 24 min
- AUC/dose [5]: 1023 ng·kg·h/mL/mg
- inhibition [6]: Active
- inhibition [7]: Active
- C0 [8]: 291 ng/mL
- logP [9]: 2.11
- inhibition [10]: Active

SMILES: CCC[C@@H]1O[C@@H](Oc2c(-c3ccc(O)cc3)oc3cc(O)cc(O)c3c2=O)[C@H](O)[C@H](OC(C)=O)[C@H]1OC(C)=O
- Activity [11]: Non-toxic
- inhibition [12]: Active
- inhibition [13]: Active
- inhibition [14]: Active
- inhibition at 25 µM [15]: 50%
- Ratio IC50 [16]: > 40
- logP [9]: 3.17

SMILES: CCC[C@@H]1O[C@@H](Oc2c(-c3ccc(O)cc3)oc3cc(O)cc(O)c3c2=O)[C@H](OC(C)=O)[C@H](O)[C@H]1OC(C)=O
- IC50 [17]: 620 nM
- logP [9]: 3.39

SMILES: CC[C@@H]1O[C@@H](Oc2c(-c3ccc(O)cc3)oc3cc(O)cc(O)c3c2=O)[C@H](O)[C@H](O)[C@H]1O
- IC50 [17]: 1510 nM
- logP [9]: 1.64

SMILES: CCC[C@@H]1O[C@@H](Oc2c(-c3ccc(O)cc3)oc3cc(O)cc(O)c3c2=O)[C@H](O)[C@H](O)[C@H]1OC(C)=O
- IC50 [17]: 1500 nM
- logP [9]: 2.9

SMILES: CCC[C@@H]1O[C@@H](Oc2c(-c3ccc(O)cc3)oc3cc(O)cc(O)c3c2=O)[C@H](OC(C)=O)[C@H](OC(C)=O)[C@H]1OC(C)=O
- IC50 [17]: 1770 nM
- logP [9]: 3.87

Next, values leading:

- logP [9]: 2.41
SMILES: CC(C)C[C@@H]1O[C@@H](Oc2c(-c3ccc(O)cc3)oc3cc(O)cc(O)c3c2=O)[C@H](O)[C@H](O)[C@H]1O

- logP [9]: 2.2
SMILES: CCC[C@@H]1O[C@@H](Oc2c(-c3ccc(O)cc3)oc3cc(O)cc(O)c3c2=O)[C@H](O)[C@H](O)[C@H]1O
